The target in assay [1] is Neuronal acetylcholine receptor; alpha4/beta2 (Homo sapiens) (UniProt P17787+P43681). The assay can be described thus: Binding affinity to human nAChR-alpha-4-beta-2 in HEK293 cells. The class given is cell-based. Summed up:
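Cloned human α4β2 nAChR in HEK-293 cell membranes, tested by SPA radioligand binding. Used [3H]epibatidine 1 nM, WGA-coated PVT beads 1 mg/well and 30 µg membrane protein/well, in Tris-HCl buffer (50 mM, 150 mM NaCl, 5 mM KCl, pH 7.4). Nonspecific binding defined with 10 µM epibatidine. Incubated 2-4 h at room temperature and read by scintillation counting. 4-parameter logistic IC50 converted to Ki by Cheng-Prusoff.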

Assay [2] has as its target Neuronal acetylcholine receptor; alpha3/beta4 (Homo sapiens) (UniProt P30926+P32297). The assay can be described thus: Binding affinity to human nAChR-alpha-3-beta-4 in HEK293 cells. The class given is cell-based. The essentials:
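Scintillation proximity assay on membranes from HEK-293 cells expressing cloned human α3β4 nAChR. [3H]epibatidine 2 nM, WGA-coated PVT beads 1.5 mg/well, 30 µg membrane protein/well, in 50 mM Tris-HCl, 150 mM NaCl, 5 mM KCl, pH 7.4. Nonspecific binding defined with 10 µM epibatidine. Equilibrated 2-4 h at room temperature, then scintillation counted. IC50 from 4-parameter logistic fit, converted to Ki by Cheng-Prusoff.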

Six molecules from ChEMBL document CHEMBL1142518, “Potential nicotinic acetylcholine receptor ligands from 2,4-methanoproline derivatives” (J Med Chem, 2008) can be followed below.

Calls of active or inactive are those of the source. The rule behind the calls is not given here.

Regarding `Cc1cc(CCC23CC(CN2)C3)on1`, the result in assay [1] and in assay [2] was inactive.
Consider `Cc1cc(C23CC(CN2)C3)on1`, for which the outcome in assay [1] and in assay [2] was inactive.
`c1cncc(OCC23CC(CN2)C3)c1`: the result in assay [1] and in assay [2] was inactive.
Turning to `c1ccc(OCC23CC(CN2)C3)cc1`, the outcome in assay [1] and in assay [2] was inactive.
Consider `Cc1cc(/C=C/C23CC(CN2)C3)on1`, for which the result in assay [1] and in assay [2] was inactive.
For the molecule `Clc1ccc(OCC23CC(CN2)C3)cn1`, the outcome in assay [1] and in assay [2] was inactive.
